Source: PubChem (The Scripps Research Institute Molecular Screening Center)
CHRM1 agonist = human M1 muscarinic receptor agonism | P11229 | CHO-K1 hM1, Fluo-8 calcium fluorescence, agonist mode; 0% DMSO, 100% acetylcholine EC100 | activation, % at 3 µM | 0.33% of 360,000 active | AID 588814;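 active = activation above the run's mean compound activation plus 3 SD, cut at about 16% in these data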;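 note: peak over basal fluorescence ratio within a 140 s kinetic read after compound addition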
Target sequence (P11229 whole entry, looked up): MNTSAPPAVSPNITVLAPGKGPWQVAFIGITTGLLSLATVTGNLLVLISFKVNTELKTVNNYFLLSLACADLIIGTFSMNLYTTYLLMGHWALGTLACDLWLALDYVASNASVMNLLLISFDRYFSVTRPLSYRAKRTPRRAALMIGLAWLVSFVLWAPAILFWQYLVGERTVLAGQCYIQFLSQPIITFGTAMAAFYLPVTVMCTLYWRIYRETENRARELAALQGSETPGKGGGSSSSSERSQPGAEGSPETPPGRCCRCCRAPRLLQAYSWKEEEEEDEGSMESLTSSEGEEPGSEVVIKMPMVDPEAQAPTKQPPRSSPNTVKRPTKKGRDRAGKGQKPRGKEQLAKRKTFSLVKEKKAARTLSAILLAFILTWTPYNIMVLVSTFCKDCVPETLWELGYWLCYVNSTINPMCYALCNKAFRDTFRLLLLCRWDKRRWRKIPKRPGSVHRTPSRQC
TAAR1 antag = antagonists of human TAAR1 | Q96RJ0 | AID 624466 | inhibition, % at 3 µM | CHO RD-HGA16 TAAR1, Fluo-8 calcium fluorescence, antagonist | 1.5% of 360,000 active;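 active = inhibition above a per-plate cutoff, the mean inhibition of test compounds on that plate plus 3 SD, cut at about 49% in these data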;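 note: 0% = DMSO plus EC80 beta-PEA response and 100% = DMSO alone without agonist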
Target sequence (Q96RJ0 whole entry, looked up): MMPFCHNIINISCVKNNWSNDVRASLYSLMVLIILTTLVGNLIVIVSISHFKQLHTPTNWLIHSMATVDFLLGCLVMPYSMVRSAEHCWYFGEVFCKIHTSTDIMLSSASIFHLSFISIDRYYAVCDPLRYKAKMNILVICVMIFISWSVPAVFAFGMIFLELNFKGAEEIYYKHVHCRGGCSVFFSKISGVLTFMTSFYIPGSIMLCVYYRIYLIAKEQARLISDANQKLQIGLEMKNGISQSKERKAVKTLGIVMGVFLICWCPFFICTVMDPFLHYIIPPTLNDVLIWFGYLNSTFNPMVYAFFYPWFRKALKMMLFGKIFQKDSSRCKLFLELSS
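test system = CHO RD-HGA16 cells bearing hTAAR1 | replication = singlicate | controls = DMSO-only wells and EC80 β-PEA-stimulated wells | reagent = EC80 β-phenethylamine stimulus | read-out basis = percent inhibition of PEA-evoked calcium signal, max/basal emission ratio | schedule = seeding 17-24 h prior, 75-min 37 °C, 30-min RT dye loading | signal = kinetic Fluo-8 calcium fluorescence measurement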
CHRM1 antagonist = human CHRM1 antagonism; CHO-K1 hM1, Fluo-8 calcium fluorescence, ACh EC80 antagonist; inhibition, % at 3 µM; P11229; 1.3% of 360,000 active;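 active = percent inhibition above its own plate's cutoff, namely the mean of that plate's compound wells plus 3 SD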;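 note: peak over basal fluorescence ratio during 140 s after agonist addition; 0% = ACh EC80 plus DMSO and 100% = DMSO alone without agonist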
M1 PAM = potentiates human M1 receptor response to acetylcholine. P11229. CHO-K1 hM1, Fluo-8 calcium fluorescence, ACh EC20; 0% = ACh EC20, 100% = maximal ACh. activation, % at 3 µM. 0.088% of 360,000 active; in the data active = activation above about 19%, passing the limit was not always enough
TAAR1 ag = agonists of human TAAR1; AID 624467; 0.99% of 360,000 active; Q96RJ0; activation, % at 3 µM; CHO RD-HGA16 TAAR1, Fluo-8 calcium fluorescence; vehicle wells 0%, saturating PEA agonist 100%;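 active = activation above the mean activation of all test compounds in the run plus 3 SD, cut at about 38% in these data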
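System: CHO-derived RD-HGA16 cells with stable Gα16 and human TAAR1 / Times: 17-24 h plating, Fluo-8 75 min 37 °C, 30 min RT / Technique: calcium-sensitive Fluo-8 signal, excitation 470-495, emission 515-575 nm / Measure: % activation relative to PEA EC100 response / Benchmarks: DMSO and PEA EC100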
nonsel antag count = nonselective antagonism, TAAR1 counter-screen. shares compounds with TAAR1 antag. counterscreen cell line, calcium fluorescence, antagonist mode. 77% of 2,400 active. inhibition, % at 3 µM; in the data active = inhibition above about 22%;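 note: CHO-Ga16 host cells stimulated with ATP at an EC80 level; 0% = agonist EC80 plus vehicle and 100% = vehicle without agonist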
TAAR1 antag conf = human TAAR1 antagonism, confirmed; shares compounds with TAAR1 antag; TAAR1-expressing cells, fluorescence antagonist read-out; inhibition, % at 3 µM; 40% of 2,400 active; in the data active = inhibition above about 49%;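 note: CHO-Ga16 host cells challenged with agonist PEA near its EC80; 0% = agonist at EC80 plus vehicle and 100% = vehicle with no agonist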
Ga16 nonsel ag = counter-screen for TAAR1 antagonists: nonselective Ga16 agonists | activation, % at 3 µM | shares compounds with TAAR1 antag | AID 651953 | 18% of 2,400 active | Ga16-expressing cells, calcium fluorescence, agonist counterscreen; in the data active = activation above about 12%;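 note: 0% = vehicle wells and 100% = saturating stimulus response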
TAAR1 ag counter = counter-screen for human TAAR1 antagonists: TAAR1 agonists; 2% of 2,400 active; activation, % at 3 µM; hTAAR1 cell line, fluorescence activation, agonist mode; shares compounds with TAAR1 antag; in the data active = activation above about 37%;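 note: CHO cells stably expressing TAAR1 with calcium dye readout; 0% = DMSO vehicle and 100% = full agonist response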
Active calls of the source: *; nt = not tested or not shown; ! = not active in a repeat. This is a sample that favours compounds with a hit; in the whole collection about 3.4% have one here.

SMILES | CHRM1 agonist | TAAR1 antag | CHRM1 antagonist | M1 PAM | TAAR1 ag | nonsel antag count | TAAR1 antag conf | Ga16 nonsel ag | TAAR1 ag counter
CC(C)(C)NC(=O)c1cccc(NC(=O)c2ccc3c(c2)C(=O)N(C(C)(C)C)C3=O)c1 | 2.1 | 85.0* | 27.8 | -17.2 | 21.3 | 38.4* | 64.9* | 13.0* | 10.8
CCCCn1nnnc1C(c1ccccc1)N1CCN(c2ncccc2C(F)(F)F)CC1 (stereo unspecified) | nt | 30.0 | nt | nt | 4.1 | nt | nt | nt | nt
CC(C)(C)OC(=O)NCCCC[C@H](NC(=O)c1nc[nH]c1C(=O)N1CCc2ccccc2C1)C(=O)OC(C)(C)C | -5.3 | 36.9 | 28.8 | -21.9 | 9.2 | nt | nt | nt | nt
O=C(NCc1cccc(F)c1)c1cccc2c1C(=O)c1ccc(N3CCOCC3)cc1S2(=O)=O | -2.2 | 48.5 | 9.0 | -9.1 | 14.9 | nt | nt | nt | nt
CC(C)(C)OC(=O)NCCCCCNC(=O)c1nc[nH]c1C(=O)N1CCc2ccccc2C1 | -2.0 | 76.2* | 23.4 | -19.2 | 22.1 | 33.9* | 51.8* | 11.0 | 13.6
O=C(Nc1cccnc1)c1cc(-c2cccc(Br)c2)nc2ccccc12 | -2.6 | 65.4* | 6.5 | 0.7 | 2.1 | 26.7* | 46.8 | 5.5 | 4.6
COc1ccc(CNC(=O)C(c2cccc(C)c2)N(C(=O)c2csnn2)C2CC2)cc1 (stereo unspecified) | -3.9 | 52.5* | 8.9 | -5.6 | 16.8 | 29.9* | 40.5 | 6.7 | 6.3
O=C(C[C@@H]1C/C=C\C[C@H](Cc2ccc(F)cc2)C(=O)OC[C@H]2CCCN2C1=O)N[C@H](CO)Cc1ccccc1 | -6.9 | 61.0* | 4.9 | -4.1 | 21.3 | 23.5* | 33.4 | 5.2 | 1.3
CC1CCCN(c2ccc(C(=O)Nc3ccc4c(c3)OCO4)cc2[N+](=O)[O-])C1 (stereo unspecified) | -7.8 | 70.2* | 7.8 | -4.2 | 0.0 | 24.7* | 72.5* | 7.2 | 7.5
CCN=C1SC(CC(=O)Nc2ccccc2)C(=O)N1CC (stereo unspecified) | 1.5 | 67.0* | 28.8*! | -16.4 | 19.9 | 34.2* | 59.1* | 10.3 | 8.8
CCOC(=O)c1ccc(O)c(-n2cc3c(c2-c2ccccc2)c(=O)n(C)c(=O)n3C)c1 | -3.2 | -4.3 | -16.0 | 2.0 | 6.5 | nt | nt | nt | nt
Oc1[nH]c2ccccc2c1N=Nc1nc(Nc2ccccc2)nc(N2CCOCC2)n1 | -1.7 | 53.1* | -0.9 | -1.3 | 10.8 | 28.9* | 45.3 | 6.4 | 8.6
COc1ccc(CNCCc2ccc(Cl)cc2)cc1OCc1ccccc1 | 0.4 | nt | 14.1 | -2.7 | nt | nt | nt | nt | nt
Clc1cccc(-c2nc(NCCN3CCOCC3)c3ccccc3n2)c1 | -3.3 | 63.8* | 16.5 | -6.3 | 17.1 | 32.2* | 55.0* | 15.6* | 15.9
C=CCOc1ccc(/C=C/C(=O)OCC(=O)NCc2cccs2)cc1 | 3.4 | 52.5* | 0.9 | -5.9 | 22.3 | 29.3* | 40.5 | 9.4 | 23.8
COC(=O)C[C@H]1CC[C@H](NC(=O)Nc2ccccc2F)[C@@H](CO)O1 | nt | -2.9 | nt | nt | 2.5 | nt | nt | nt | nt
CC(C)(C)c1ccc(C#C[C@@H]2C=C[C@H]3OC(=O)CC/C=C/CCC(=O)OC[C@H]3O2)cc1 | nt | -5.4 | nt | nt | -0.4 | nt | nt | nt | nt
Cc1nc(-c2cccc(NC(=O)c3ccc(-n4nccc4C)cc3)c2)cs1 | -3.0 | 68.5* | 18.1 | -7.7 | 30.0 | 32.9* | 46.4 | 9.5 | 7.5
NC(=O)c1ccsc1NC(=O)COC(=O)Cc1c[nH]c2ccccc12 | 7.2 | 66.4* | 20.2 | -12.6 | 17.8 | 46.6* | 55.8* | 16.6* | 16.2
C=CCC[C@@H](Cc1ccc(F)cc1)C(=O)OC[C@H](Cc1c[nH]c2ccccc12)NC(=O)[C@H](CC=C)CC(=O)NCCO | -0.6 | 75.2* | -0.9 | 4.2 | 21.8 | 30.4* | 41.9 | 6.9 | 6.6
C=CCOc1ccc(/C=C/C(=O)OCc2csc(CC(=O)Nc3ccccc3C)n2)cc1 | -2.6 | 65.6* | 12.5 | -2.9 | 3.5 | 38.4* | 51.9* | 8.3 | 6.7
CC(C)NC(=O)C1(C)CN(S(C)(=O)=O)CC(=O)N1CC(F)(F)F (stereo unspecified) | nt | -12.3 | nt | nt | 1.2 | nt | nt | nt | nt
O=c1[nH]c2ccccc2cc1CN(Cc1ccco1)S(=O)(=O)c1ccc(F)cc1 | 1.8 | 53.9* | 12.4 | -9.3 | 9.9 | 23.4* | 44.0 | 10.1 | 17.6
Cn1cc(CN2CCCC(C(=O)c3ccc(-c4ccccc4)cc3)C2)cn1 (stereo unspecified) | -11.3 | -15.3 | -3.1 | -12.9 | 7.8 | nt | nt | nt | nt
Cc1ccccc1NS(=O)(=O)c1ccc(C(=O)N2CCN(c3ccccc3O)CC2)cc1 | 4.5 | 75.4* | 22.0 | -11.9 | 19.3 | 28.1* | 41.4 | 11.9* | 7.2
SMILES | CHRM1 agonist | TAAR1 antag | CHRM1 antagonist | M1 PAM | TAAR1 ag | nonsel antag count | TAAR1 antag conf | Ga16 nonsel ag | TAAR1 ag counter
Fc1ccc(NC(=S)N2CCOCC2)c(F)c1 | -0.6 | 2.4 | 5.0 | 3.9 | -0.4 | nt | nt | nt | nt
O=C(c1ccc(Cl)s1)N1CCN(C23CC4CC(CC(C4)C2)C3)CC1 | -7.6 | nt | 14.0 | -13.6 | nt | nt | nt | nt | nt
O=C(CN1CCCC1)Nc1ccc(OCc2ccccc2)cc1 | -14.9 | -18.9 | 9.5 | -19.0 | 12.2 | nt | nt | nt | nt
O=c1c2ccc([N+](=O)[O-])cc2ncn1CCOc1cccc(Br)c1 | -5.4 | 70.7* | 3.3 | -8.3 | 13.2 | 29.8* | 55.5* | 9.3 | 5.9
COc1cc(/C=N/NC(=O)c2cccnc2)ccc1OS(=O)(=O)c1cc(C)ccc1C | -2.1 | 63.9* | 24.7 | -14.0 | 25.1 | 31.6* | 57.2* | 13.9* | 11.8
CCCCCCCCN1C(=O)[C@@H](CC(=O)NCCCOC)C[C@@]2(C(=O)OC)C1=C[C@H](C1CCCC1)O[C@@H]2C | nt | -19.3 | nt | nt | -2.4 | nt | nt | nt | nt
CC1(C(=O)Nc2ccc(Cl)cc2)Cc2c(-c3cccc(C(F)(F)F)c3)ccnc2O1 (stereo unspecified) | 0.3 | -10.5 | -21.9 | 17.3 | 1.3 | nt | nt | nt | nt
CN(CCOc1ccc(Cl)cc1)C(=O)c1cc(S(=O)(=O)N2CCOCC2)ccc1N1CCCC1 | -4.8 | 67.4* | 16.6 | -9.2 | 17.2 | 21.1 | 35.2 | 7.3 | 4.7
NC(=O)c1nsc(C(=O)N(c2ccccc2)C(C(=O)NCc2ccc(F)cc2)c2ccco2)c1N (stereo unspecified) | 1.4 | 67.5* | 11.7 | -3.7 | 17.2 | 21.4* | 53.0* | 9.2 | 39.6*
O=C(Nc1c(C(=O)N2CCC(N3CCCCC3)CC2)oc2ccccc12)c1ccc(F)cc1 | -4.8 | -17.1 | -12.6 | 10.2 | 1.2 | nt | nt | nt | nt
